KCNK9 block: human KCNK9 channel inhibition | Q9NPC2 | HEK293 KCNK9, FluxOR thallium flux fluorescence; active compounds read low | B-score at 10 µM | hit rate 1.2% among 310,000 | AID 488922;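 active = ratio B-score over 3 SD below the library mean, with starting fluorescence within 5 SD of its mean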;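 also: negative B-score means less thallium flux so channel inhibition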
Target sequence (Q9NPC2 whole entry, looked up): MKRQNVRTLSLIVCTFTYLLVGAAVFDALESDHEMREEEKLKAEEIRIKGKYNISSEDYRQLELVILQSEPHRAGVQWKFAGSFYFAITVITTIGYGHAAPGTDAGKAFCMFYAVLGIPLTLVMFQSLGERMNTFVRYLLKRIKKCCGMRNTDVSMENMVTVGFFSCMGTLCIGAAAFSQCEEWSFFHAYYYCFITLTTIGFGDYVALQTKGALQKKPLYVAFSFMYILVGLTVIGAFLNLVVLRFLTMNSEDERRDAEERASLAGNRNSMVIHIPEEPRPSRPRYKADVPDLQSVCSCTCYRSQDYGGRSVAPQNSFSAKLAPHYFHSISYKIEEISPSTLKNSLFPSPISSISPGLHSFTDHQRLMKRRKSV
KCNQ1 act: potentiates or activates the human KCNQ1 potassium channel | P51787 | CHO-K1 KCNQ1, thallium flux FluxOR fluorescence; active compounds read high | B-score at 10 µM | hit rate 0.35% among 310,000 | AID 2648;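 active = fluorescence ratio B-score, a plate-corrected score, at least three library SD, with initial intensity B-score within 5 SD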
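Assay system: CHO-K1 cells stably expressing KCNQ1. Medium: assay buffer for compound exposure, DMSO matched across wells. Timing: 37 °C overnight plating, 90-min dark dye load, 20-min compound pretreatment. Signal: kinetic FluxOR fluorescence, 10 s baseline plus 110 s post-stimulus.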
hERG protect: hERG (human) protection from proarrhythmic block | Q12809 | CHO-hERG, FluxOR thallium flux, dofetilide IC70 present | activation (rescue from dofetilide block), less the hit threshold, % at 10 µM | hit rate 0.51% among 310,000;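 active = activation above the mean of controls blocked by dofetilide plus 5 SD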;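 also: thallium influx through hERG after potassium depolarization seen as dye fluorescence rise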
KCNQ1 inh: inhibitors of human KCNQ1 potassium channel. CHO-K1 KCNQ1, FluxOR thallium flux fluorescence; active compounds read high. B-score at 10 µM. hit rate 1.3% among 310,000;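 active = compounds whose thallium flux B-score, printed positive for inhibition, exceeds three library SD while starting fluorescence stays within three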;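 also: channel opened by potassium depolarization with thallium stimulus after 20 min compound exposure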
Kir21 block: Kir2.1 (mouse) channel inhibition. HEK293-Kir2.1, FluxOR thallium flux fluorescence; active compounds read low. B-score at 10 µM. hit rate 0.85% among 310,000. AID 1672;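 active = fluorescence ratio B-score at or below minus 3 SD of library scores, with starting-brightness B-score within 2 SD, cut at about -4.2 in these data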;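 also: channel flux triggered by added potassium and thallium sulfate stimulus; B-score of peak minus minimum fluorescence over baseline after thallium stimulus; more negative B-score means stronger Kir2.1 block with less thallium influx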
KCNK3 inh: human KCNK3 channel inhibition, primary screen | CHO-KCNK3 thallium flux, FluxOR fluorescence; active compounds read low | hit rate 0.84% among 340,000 | O14649 | B-score at 10 µM;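 active = B-score under library mean minus 4 SD, starting fluorescence ratio at most library mean plus 5 SD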;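 also: more negative B-score means stronger inhibition of thallium flux through KCNK3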
Target sequence (O14649 whole entry, looked up): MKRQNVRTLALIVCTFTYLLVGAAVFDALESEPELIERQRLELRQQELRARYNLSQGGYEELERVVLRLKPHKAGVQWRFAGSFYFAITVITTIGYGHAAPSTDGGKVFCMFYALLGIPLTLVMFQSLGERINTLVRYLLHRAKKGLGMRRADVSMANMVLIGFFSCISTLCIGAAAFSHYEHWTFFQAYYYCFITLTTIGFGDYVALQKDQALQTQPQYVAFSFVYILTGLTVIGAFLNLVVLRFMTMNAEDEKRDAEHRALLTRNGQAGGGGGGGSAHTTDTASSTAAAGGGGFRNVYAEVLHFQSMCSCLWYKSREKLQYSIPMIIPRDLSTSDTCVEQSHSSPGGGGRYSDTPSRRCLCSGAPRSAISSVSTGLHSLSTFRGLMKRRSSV
KCNK9 inh conf: human KCNK9 inhibitor confirmation; shares compounds with KCNK9 block; HEK293 KCNK9 cells, FluxOR thallium flux fluorescence; inhibition, % at 10 µM; hit rate 43% among 4,900; AID 492992;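 active = thallium signal inhibited by more than 5 SD of the compound-free buffer control wells, on both duplicate plates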
Kir21 sel: mouse Kir2.1 off-target activity of KCNK9 modulators; shares compounds with KCNK9 block; Kir2.1 cells, FluxOR thallium flux fluorescence; inhibition, % at 10 µM; hit rate 4% among 4,900;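 active = thallium signal drop more than 5 SD beyond the mean of the no-compound control wells, seen in both duplicate plates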;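 also: signal is fluorescence rise after thallium addition divided by baseline fluorescence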
KCNK9 uninduced: second counter-screen for KCNK9 modulators: effect in non-induced cells; shares compounds with KCNK9 block; non-induced KCNK9-HEK293, FluxOR thallium flux; inhibition, % at 10 µM; hit rate 40% among 4,900; AID 492997;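 active = thallium signal drop beyond 5 SD of the untreated control mean, on both duplicate plates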
Each line names hits and unclear results; the compound was inactive in the other large screens (follow-up assays come after a bar, where shown). Compounds with a hit are over-represented: about 3.7% of the library has one in this group of screens.

CCCCNC(=S)NC(=O)c1ccc(Cl)cc1Cl	none
CCC1CCc2c(sc(NC(=O)C3c4ccccc4Oc4ccccc43)c2C(N)=O)C1 (stereo unspecified)	none
CC1=C(SCc2ccccc2)C(=O)c2ccccc2C1=O	none (no result: KCNK9 block, KCNQ1 act, hERG protect, KCNQ1 inh, Kir21 block)
COc1ccc(OC)c(C(=O)CSc2nccc(-c3ccc(Br)cc3)n2)c1	KCNK9 block -9.4 | KCNK9 inh conf inactive | Kir21 sel inactive | KCNK9 uninduced 28%
CC(C)C(=O)N1CCN(c2ccccc2NC(=O)c2cccc3ccccc23)CC1	none
COc1ccccc1C(=O)N/N=C/C(C)=C/c1ccccc1	KCNK9 block -10 | KCNK9 inh conf 48% | Kir21 sel inactive | KCNK9 uninduced 30%
CCn1cnc2c1c(=O)n(Cc1csc(-c3ccccc3)n1)c(=O)n2Cc1ccccc1	none | KCNK9 inh conf inactive | Kir21 sel inactive | KCNK9 uninduced inactive
COc1ccc(Oc2ccccc2C#N)cc1	none
O=C(Nc1nc2c(F)cc(F)cc2s1)c1ccc([N+](=O)[O-])o1	none
CC(=O)Nc1ccc(S(=O)(=O)Nc2nc3ccccc3s2)cc1	none
CC1(C)CC(NS(=O)(=O)c2ccc3ccccc3c2)CC(C)(C)N1	none
CCn1cc(C(=O)N2CCCC(C(=O)c3ccc4ccccc4c3)C2)cn1 (stereo unspecified)	none | KCNK9 inh conf inactive | Kir21 sel inactive | KCNK9 uninduced inactive
CC(CCc1ccccc1)NC(=O)COC(=O)C1CCC(C(C)(C)C)CC1 (stereo unspecified)	none | KCNK9 inh conf inactive | Kir21 sel inactive | KCNK9 uninduced inactive
O=C(c1ccc2c(Cl)c3c(nc2c1)CCCC3)N1CCN(c2ccc(F)cc2)CC1	none | KCNK9 inh conf inactive | Kir21 sel inactive | KCNK9 uninduced inactive
CN(CC(=O)NC(=O)NCc1ccccc1)Cc1ccc(Cl)cc1	none | KCNK9 inh conf inactive | Kir21 sel inactive | KCNK9 uninduced inactive
Cc1ccc(C)c(-c2csc(NC(=O)C3=COCCO3)n2)c1	KCNK9 block -8.3 | KCNK9 inh conf inactive | Kir21 sel inactive | KCNK9 uninduced 38%
CCC(C)(C)n1nnnc1C(c1cccnc1)N1CCN(c2cccc(C(F)(F)F)c2)CC1 (stereo unspecified)	KCNK9 block -11 | KCNK9 inh conf 32% | Kir21 sel inactive | KCNK9 uninduced inactive
COc1ccc(NC2CCCN(C(=O)C3(C)CCCCC3)C2)cc1 (stereo unspecified)	none | KCNK9 inh conf inactive | Kir21 sel inactive | KCNK9 uninduced inactive
Cc1cc(=O)oc2cc(NC(=O)c3cc([N+](=O)[O-])ccc3N3CCOCC3)ccc12	none
O=C1OC(c2ccc(Cl)cc2)/C(=C(/O)c2ccccc2)C1=O (stereo unspecified)	none
CCOC(=O)COc1c(OC)cc(Cl)cc1C1Nc2ccccc2C(=O)N1c1ccc(F)cc1 (stereo unspecified)	KCNK9 block -12 | KCNK9 inh conf 64% | Kir21 sel inactive | KCNK9 uninduced 41%
O=C(NCc1ccccc1)c1onc(CSc2ccc(Cl)cc2)c1C(=O)NCC1CC1	none | KCNK9 inh conf inactive | Kir21 sel inactive | KCNK9 uninduced inactive
COc1cccc(-c2nc(CS(=O)(=O)CC(=O)NCC(C)c3ccccc3)c(C)o2)c1 (stereo unspecified)	none | KCNK9 inh conf inactive | Kir21 sel inactive | KCNK9 uninduced inactive
CC(C)(C)c1ccc(S(=O)(=O)CC(O)CSc2nc3c(cc2C#N)CCCC3)cc1 (stereo unspecified)	none
O=C(Nc1ccc(CN2CCCCC2)cc1)c1cc(Br)ccc1Cl	KCNK9 block -8.53 | KCNK9 inh conf 30.5% | Kir21 sel inactive | KCNK9 uninduced 37.0%
COc1cc(/C=N/Nc2nc(Nc3ccc(C)cc3)nc(-n3nc(C)cc3C)n2)cc(OC)c1OC	none
O=C(COC(=O)c1cccc(S(=O)(=O)N2CCc3ccccc3C2)c1)NCc1ccco1	none
COc1c(CC=C(C)C)cc(C2CC(=O)c3c(O)cc(O)cc3O2)c(CC=C(C)C)c1O (stereo unspecified)	KCNK9 block -10.5 (no result: KCNK3 inh) | KCNK9 inh conf 67.0% | Kir21 sel inactive | KCNK9 uninduced 50.0%
CCOC(=O)Nc1nnc(-c2ccccc2OC)s1	none
Cc1ccc(C(OCC(O)CN2CCCCC2)c2ccccc2)cc1 (stereo unspecified)	none
Clc1ccc(-c2nnc(Sc3nc4ccccc4o3)c3ccccc23)cc1	none | KCNK9 inh conf inactive | Kir21 sel inactive | KCNK9 uninduced inactive
COc1ccc(NC(=O)CS(=O)(=O)c2cn(CC(=O)N3CCOCC3)c3ccccc23)cc1	none
COc1ccc2c(c1)c(C(=O)N/N=C/c1cn(C)c3ccccc13)c(C)n2C	KCNK9 block -9.43 | KCNK9 inh conf inactive | Kir21 sel inactive | KCNK9 uninduced inactive
CCc1ccccc1OCC(=O)NCC1COc2ccccc2O1 (stereo unspecified)	none (no result: KCNK9 block, KCNQ1 act, hERG protect, KCNQ1 inh, Kir21 block)
Cc1ccc(SCCN2CCN(CC(C)C)CCC2=O)cc1	none | KCNK9 inh conf inactive | Kir21 sel inactive | KCNK9 uninduced inactive
CCOC(=O)C1(Cc2ccccc2)CCN(Cc2cccn2-c2nccs2)CC1	none | KCNK9 inh conf inactive | Kir21 sel inactive | KCNK9 uninduced inactive
Cc1c(C)n(Cc2ccccc2)c2ccc(C(=O)NCCN3CCOCC3)cc12	none
COCCN(C(=O)C1CCN(C(=O)c2ccccc2C)CC1)c1c(N)n(CC(C)C)c(=O)[nH]c1=O	none (no result: KCNK9 block, KCNQ1 act, hERG protect, KCNQ1 inh, Kir21 block)
Cc1ccc(-c2cc(-c3n[nH]c(=S)o3)c3ccccc3n2)cc1	KCNQ1 act 15, hERG protect 12 | KCNK9 inh conf inactive | Kir21 sel inactive | KCNK9 uninduced inactive
O=c1cc(N2CCCCCC2)[nH]c(=O)n1-c1ccccc1Cl	none
O=C(CN1CCN(Cc2ccc(Cl)cc2)CC1)N/N=C/c1ccccc1F	none
CCc1nc2ccccc2nc1N1CCN(S(=O)(=O)c2c(C)cc(Cl)cc2C)CC1	none | KCNK9 inh conf inactive | Kir21 sel inactive | KCNK9 uninduced inactive
c1csc(-c2noc(COc3ccc4c(c3)CCCC4)n2)c1	none | KCNK9 inh conf inactive | Kir21 sel inactive | KCNK9 uninduced inactive
OCC1(Cc2cccc(C(F)(F)F)c2)CCN(Cc2cc(F)cc(F)c2)CC1	none | KCNK9 inh conf inactive | Kir21 sel inactive | KCNK9 uninduced inactive
O=C(CCCN1C(=O)/C(=C/c2cccc(Br)c2)SC1=S)N1CCOCC1	none | KCNK9 inh conf inactive | Kir21 sel inactive | KCNK9 uninduced inactive
CC1CCN(C(=O)c2ccc3c(Cl)c4c(nc3c2)CCCC4)CC1	none | KCNK9 inh conf inactive | Kir21 sel inactive | KCNK9 uninduced inactive
